Active and inactive are the calls of the source. The calls are words filed in the database; no cut-off is given here.

Test [1] relates to MCF7. Description: Downregulation of ERalpha expression in human MCF7 cells at 5 uM incubated for 24 hrs by DAPI staining based immunofluorescence microscopy. It counts as functional, cell-based. A digest of the protocol:
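MCF-7 cells on glass slides treated 24 h at 5 µM, washed with PBS and fixed with pre-cooled acetone. ERα immunostained with a red fluorescent label, nuclei counterstained with DAPI; ERα fluorescence intensity quantified.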

Test [2] deals with MCF7. Nature of the test: Induction of apoptosis in human MCF7 cells assessed as late apoptotic cells at 1 uM incubated for 24 hrs by AnnexinV-FITC/propidium iodide staining based flow cytometric analysis (reference value: 0.7%). It counts as functional.
Test [3] relates to MCF7. Nature of the test: Induction of apoptosis in human MCF7 cells assessed as early apoptotic cells at 5 uM incubated for 24 hrs by Annexin-V-FITC/propidium iodide staining based flow cytometric analysis (reference value: 0.8%). The format is functional.
Test [4] concerns MCF7. Nature of the test: Induction of apoptosis in human MCF7 cells assessed as late apoptotic cells at 5 uM incubated for 24 hrs by AnnexinV-FITC/propidium iodide staining based flow cytometric analysis (reference value: 0.7%). It counts as functional.
Test [5] deals with MCF7. Nature of the test: Induction of apoptosis in human MCF7 cells assessed as early apoptotic cells at 10 uM incubated for 24 hrs by AnnexinV-FITC/propidium iodide staining based flow cytometric analysis (reference value: 0.8%). The format is functional.
In test [6] the test system is MCF7. Nature of the test: Induction of apoptosis in human MCF7 cells assessed as late apoptotic cells at 10 uM incubated for 24 hrs by AnnexinV-FITC/propidium iodide staining based flow cytometric analysis (reference value: 0.7%). It counts as functional.
Test [7] has as its system MCF7. Nature of the test: Cell cycle arrest in human MCF7 cells assessed as accumulation at G0/G1 phase at 1 uM measured after 48 hrs by propidium iodide staining based flow cytometric analysis (reference value: 24.44%). It counts as functional.
The test system of test [8] is MCF7. Description: Cell cycle arrest in human MCF7 cells assessed as accumulation at S phase at 1 uM measured after 48 hrs by propidium iodide staining based flow cytometric analysis (reference value: 63.32%). The format is functional.
Test [9] has as its system MCF7. Nature of the test: Cell cycle arrest in human MCF7 cells assessed as accumulation at G2/M phase at 1 uM measured after 48 hrs by propidium iodide staining based flow cytometric analysis (reference value: 12.24%). It counts as functional.
The test system of test [10] is MCF7. Description: Cell cycle arrest in human MCF7 cells assessed as accumulation at S phase at 5 uM measured after 48 hrs by propidium iodide staining based flow cytometric analysis (reference value: 63.32%). It counts as functional.

In the case of `O=C(/C=C/CNCCOc1ccc(Oc2c(-c3ccc(F)cc3)sc3cc(O)ccc23)cc1)N1CCC1`, the inhibition entry in the test with MCF7 [1] was “Active”. Besides, the Activity is listed as 1.2% with MCF7 [2]; 5.3% in the test with MCF7 [3]; 6.4% in the test on MCF7 [4]; 12.5% in the test on MCF7 [5]; 13.2% in the test with MCF7 [6]; 31.21% with MCF7 [7]. Further, the Activity was found to be 51.43% in the test on MCF7 [8], 17.36% in the test on MCF7 [9] and 46.98% in the test with MCF7 [10].

The values above are taken from ChEMBL document CHEMBL4837222, “Design and synthesis of novel benzothiophene analogs as selective estrogen receptor covalent antagonists against breast cancer” (Eur J Med Chem, 2021).
